Reference: ChEMBL document CHEMBL4196158, “New Class of Selective Estrogen Receptor Degraders (SERDs): Expanding the Toolbox of PROTAC Degrons” (ACS Med Chem Lett, 2018)
Activity calls are given as the source filed them. The rule behind the calls is not given here.

Assays:
[1] = target: T1, Estrogen receptor (Homo sapiens) (UniProt P03372); assay: Displacement of [3H]estradiol from human full length ERalpha after 18 to 24 hrs by scintillation counting method
T1 sequence (whole entry): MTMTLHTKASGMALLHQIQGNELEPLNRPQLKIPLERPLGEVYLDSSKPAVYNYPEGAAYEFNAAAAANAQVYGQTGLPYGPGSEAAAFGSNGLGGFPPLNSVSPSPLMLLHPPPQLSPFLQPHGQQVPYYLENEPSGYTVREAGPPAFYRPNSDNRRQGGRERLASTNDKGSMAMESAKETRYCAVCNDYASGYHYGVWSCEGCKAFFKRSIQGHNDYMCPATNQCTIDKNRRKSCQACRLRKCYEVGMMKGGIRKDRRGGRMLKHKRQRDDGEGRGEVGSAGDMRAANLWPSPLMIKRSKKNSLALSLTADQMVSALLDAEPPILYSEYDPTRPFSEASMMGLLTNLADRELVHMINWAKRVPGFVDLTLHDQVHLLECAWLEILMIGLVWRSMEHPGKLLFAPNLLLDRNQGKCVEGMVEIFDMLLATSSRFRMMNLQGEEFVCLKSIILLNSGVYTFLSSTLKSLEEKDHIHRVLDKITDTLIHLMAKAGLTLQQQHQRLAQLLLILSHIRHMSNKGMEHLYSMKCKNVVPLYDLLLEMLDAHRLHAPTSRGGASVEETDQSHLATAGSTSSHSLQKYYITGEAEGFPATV

MCF7 [2] = assay: Antiproliferative activity against human MCF7 cells after 6 days by MTT assay; conditions: MCF7, 144 h
MCF7 [3] = assay: Antiproliferative activity against human MCF7 cells assessed as cell proliferation after 6 days by MTT assay relative to control; type: functional; set-up: concentration or dose not given beside the values
Method in brief: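 MCF-7 cells kept in complete medium, dosed across a concentration range (log scale ~10^-11 to 10^-5 M) for 6 days; cell density read by MTT. Average ± SEM of 4 measurements, n = 3 unless noted. IC50 taken from dose-response. Efficacy given as relative proliferation rate at highest dose versus vehicle, with the fulvestrant level set to zero.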

MCF7 [4] = assay: Proteolysis targeting chimera activity in human MCF7 cells assessed as induction of E3 ubiquitin ligase-mediated ERalpha level after 24 hrs by in-cell Western assay relative to control; type: cell-based; set-up: concentration or dose not given beside the values
Method in brief: (§1)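 MCF-7 cells in stripped medium were dosed across a concentration range (log ~10^-11 to 10^-5 M) for 24 h, and ERα was quantified by in-cell Western. Average ± SEM of 4 measurements, n = 3 unless noted. IC50 derived from the dose-response curve. Efficacy is the ERα level at the highest dose, as % of vehicle control.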

[5] = Proteolysis targeting chimera activity in human MCF7 cells assessed as induction of E3 ubiquitin ligase-mediated ERalpha degradation by proteasome after 24 hrs by in-cell Western assay; type: cell-based; conditions: MCF7, 24 h; method in brief: as §1
MCF7 [6] = assay: Proteolysis targeting chimera activity in human MCF7 cells assessed as induction of E3 ubiquitin ligase-mediated ERalpha level after 24 hrs by in presence of proteasome inhibitor MG132 by in-cell Western assay; type: cell-based
[7] = target: T1, Estrogen receptor (Homo sapiens); assay: Antagonist activity at ERalpha in human […] assessed as inhibition of estradiol-induced PgR gene expression level at 3 uM after 24 hrs by qRT-PCR method; type: cell-based
Method in brief: (§2)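 MCF-7 cells exposed 24 h to 3 µM compound with or without 1 nM estradiol (E2); transcript levels of PgR, pS2 and GREB1 quantified by qRT-PCR.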

[8] = target: T1, Estrogen receptor (Homo sapiens); assay: Antagonist activity at ERalpha in human […] assessed as inhibition of estradiol-induced pS2 gene expression level at 3 uM after 24 hrs by qRT-PCR method; type: cell-based; method in brief: as §2
[9] = target: T1, Estrogen receptor (Homo sapiens); assay: Antagonist activity at ERalpha in human […] assessed as inhibition of estradiol-induced GREB1 gene expression level at 3 uM after 24 hrs by qRT-PCR method; type: cell-based; method in brief: as §2

| Structure (SMILES) | RBA [1] [%] | IC50 (MCF7 [2]) [nM] | Activity (MCF7 [3]) [%] | Activity (MCF7 [4]) [%] | IC50 [5] [nM] | Activity (MCF7 [6]) | inhibition [7] | inhibition [8] | inhibition [9] |
| --- | --- | --- | --- | --- | --- | --- | --- | --- | --- |
| O=C(NCCCCOc1ccc(C(=C2C3CC4CC(C3)CC2C4)c2ccc(O)cc2)cc1)[C@@H]1C[C@@H]2C=C[C@H]1C2 | 37 | 9 | 42 | 53 | 0.5 | – | – | – | – |
| O=C(NCCCCOc1ccc(C(=C2C3CC4CC(C3)CC2C4)c2ccc(O)cc2)cc1)C1CCCCC1 | 28 | 0.6 | 13 | 35 | 0.4 | inactive | – | – | – |
| O=C(NCCCCOc1ccc(C(=C2C3CC4CC(C3)CC2C4)c2ccc(O)cc2)cc1)[C@H]1CC[C@H](C(F)(F)F)CC1 | 10 | 0.5 | 13 | 31 | 2 | – | Active | Active | Active |
| CC(C)C[C@H](NC(=O)OC(C)(C)C)C(=O)NCCCCOc1ccc(C(=C2C3CC4CC(C3)CC2C4)c2ccc(O)cc2)cc1 | 14 | 36 | 20 | 56 | 636 | – | – | – | – |
| CC12CC3CC(C)(C1)CC(C(=O)NCCCCOc1ccc(C(=C4C5CC6CC(C5)CC4C6)c4ccc(O)cc4)cc1)(C3)C2 | 6 | 5 | 57 | 42 | 10 | – | – | – | – |
| C[C@]12CC[C@@H]3c4ccc(O)cc4C[C@@H](CCCCCCCCC[S+]([O-])CCCC(F)(F)C(F)(F)F)[C@H]3[C@@H]1CC[C@@H]2O (stereo partly specified) [FULVESTRANT] | 61 | < 0.1 | 0 | 9 | < 0.1 | – | – | – | – |
| O=C(NCCCCOc1ccc(C(=C2C3CC4CC(C3)CC2C4)c2ccc(O)cc2)cc1)C1CCCCCC1 | 30 | 5 | 15 | 76 | – | – | – | – | – |
| O=C(NCCCCOc1ccc(C(=C2C3CC4CC(C3)CC2C4)c2ccc(O)cc2)cc1)C1CCC1 | 70 | 3 | 15 | 69 | – | – | – | – | – |
| O=C(NCCCCOc1ccc(C(=C2C3CC4CC(C3)CC2C4)c2ccc(O)cc2)cc1)C1CCC(F)(F)CC1 | 30 | 4 | 20 | 67 | – | – | – | – | – |
| O=C(NCCCCOc1ccc(C(=C2C3CC4CC(C3)CC2C4)c2ccc(O)cc2)cc1)C12CC3CC(CC(C3)C1)C2 | 11 | 13 | 13 | 51 | 6 | – | – | – | – |
| O=C(NCCCOc1ccc(C(=C2C3CC4CC(C3)CC2C4)c2ccc(O)cc2)cc1)C12CC3CC(CC(C3)C1)C2 | 26 | 9 | 13 | 42 | 3 | – | Active | Active | Active |
| CC(C)(C)OC(=O)N[C@@H](Cc1ccccc1)C(=O)NCCCCOc1ccc(C(=C2C3CC4CC(C3)CC2C4)c2ccc(O)cc2)cc1 | 14 | 7 | 25 | 71 | 307 | – | – | – | – |
| CC(C)(C)OC(=O)N[C@@H](Cc1c[nH]c2ccccc12)C(=O)NCCCCOc1ccc(C(=C2C3CC4CC(C3)CC2C4)c2ccc(O)cc2)cc1 | 20 | 16 | 16 | 45 | 0.5 | – | Active | Active | Active |
| O=C(NCCOc1ccc(C(=C2C3CC4CC(C3)CC2C4)c2ccc(O)cc2)cc1)C12CC3CC(CC(C3)C1)C2 | 21 | 17 | 16 | 76 | – | – | – | – | – |
| O=C(NCCCCOc1ccc(C(=C2C3CC4CC(C3)CC2C4)c2ccc(O)cc2)cc1)C12CC3CC(CC1C3)C2 | 17 | 12 | 42 | 71 | 2 | – | – | – | – |
